Laboratory results from ChEMBL document CHEMBL3414459, “Phenolic thio- and selenosemicarbazones as multi-target drugs” (Eur J Med Chem, 2015).
pEC50, pKi: −log10 of the molar value. Active and inactive are the calls of the source. No cut-off for these calls is given here.

Assays:
WiDr [1] = test: Potency index, ratio of GI50 for cisplatin to GI50 for compound against human WiDr cells after 48 hrs by sulforhodamine B assay; format: functional
HeLa [2] = test: Antiproliferative activity against human HeLa cells after 48 hrs by sulforhodamine B assay; format: functional
Outline: (§1)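 Exponentially growing cells trypsinized into penicillin/streptomycin medium, >97% viable by trypan blue. Seeded per well: 10,000 (A549, HBL-100, HeLa, SW1573), 15,000 (T-47D), 20,000 (WiDr). Treatment began day 1, DMSO stocks 40 mM, 0.25% DMSO as control, triplicate, 48 h. Cells fixed with cold TCA 60 min at 4 °C, SRB stained, OD492 read, medium background subtracted.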

[3] = Antioxidant activity assessed as H2O2 scavenging activity at 100 uM incubated for 20 mins by phenol red based assay; format: physicochemical
Outline: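 Compound at 100 µM final, or DMSO control, in 0.1 M phosphate buffer pH 7.4 with H2O2 and 0.1 M NaCl, incubated in the dark at 37 °C for 20 min. Phenol red (0.2 mg/mL) and horseradish peroxidase (0.1 mg/mL) added, 15 min at 37 °C. NaOH added, 10 min at rt, A610 read. % reduction = (A_control − A_sample)/A_control × 100.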

HeLa [4] = test: Potency index, ratio of GI50 for 5-fluorouracil to GI50 for compound against human HeLa cells after 48 hrs by sulforhodamine B assay; format: functional
A549 = test: Antiproliferative activity against human A549 cells after 48 hrs by sulforhodamine B assay; format: functional; settings: A549, 48 h; outline: as §1
SW1573 = test: Antiproliferative activity against human SW1573 cells after 48 hrs by sulforhodamine B assay; format: functional; settings: SW1573, 48 h; outline: as §1
[5] = Antiproliferative activity against human HBL100 cells after 48 hrs by sulforhodamine B assay; format: functional; settings: HBL-100, 48 h; outline: as §1
T47D [6] = test: Antiproliferative activity against human T47D cells after 48 hrs by sulforhodamine B assay; format: functional; outline: as §1
[7] = Inhibition of baker's yeast alpha-glucosidase using p-nitrophenyl-alpha-D-glucopyranoside substrate assessed as reduction in p-nitrophenolate formation at 500 uM; settings: Saccharomyces bayanus
Outline: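 α-Glucosidase in 0.1 M phosphate buffer pH 6.8 with p-nitrophenyl-α-D-glucopyranoside at K_M (250 µM; K_M 0.25 mM). Inhibitor at 500 µM final or DMSO, DMSO 5% v/v.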

Saccharomyces bayanus = test: Un-competitive inhibition of baker's yeast alpha-glucosidase using p-nitrophenyl-alpha-D-glucopyranoside substrate assessed as reduction in p-nitrophenolate formation by Lineweaver-Burk plot
Outline: (§2)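 Same α-glucosidase conditions: pH 6.8 phosphate buffer, 25 °C, A400 for p-nitrophenolate, 5% DMSO. Done for inhibitors exceeding 50% inhibition at 500 µM. Rates measured at 5 substrate concentrations from 0.25 to 4.0 K_m, each at a fixed inhibitor concentration, using 2–3 inhibitor concentrations. Lineweaver–Burk double reciprocal plots gave the inhibition mode and constants K_ia (E) and K_ib (ES).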

WiDr [8] = test: Antiproliferative activity against human WiDr cells after 48 hrs by sulforhodamine B assay; format: functional; outline: as §1
T47D [9] = test: Potency index, ratio of GI50 for cisplatin to GI50 for compound against human T47D cells after 48 hrs by sulforhodamine B assay; format: functional
WiDr [10] = test: Potency index, ratio of GI50 for 5-fluorouracil to GI50 for compound against human WiDr cells after 48 hrs by sulforhodamine B assay; format: functional
[11] = Antioxidant activity assessed as inhibition of the lipid peroxidation at 0.74 mM incubated for 24 hrs by ferric thiocyanate method; format: physicochemical; settings: 740 µM
Outline: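 Ferric thiocyanate method at 0.74 mM. 10.0 mM DMSO stock combined with methanolic linoleic acid in 0.2 M phosphate buffer pH 7.0. AAPH added, then 24 h at 50 °C in the dark; DMSO served as control. An aliquot was diluted in H2O–DMSO with NH4SCN and FeCl2 in HCl. After 3 min at rt, A546 read. % inhibition relative to control.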

[12] = Antioxidant activity assessed as DPPH free radical scavenging activity incubated for 30 mins; format: physicochemical
Outline: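 DPPH in HPLC-grade solvent mixed with compound in DMSO at 7 concentrations, or with DMSO alone as control. Kept in the dark at rt for 30 min, then A515 read against a blank. % DPPH remaining = A_sample/A_control × 100, plotted against concentration; EC50 taken from the straight line. Triplicate.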

T47D [13] = test: Potency index, ratio of GI50 for 5-fluorouracil to GI50 for compound against human T47D cells after 48 hrs by sulforhodamine B assay; format: functional
[14] = Inhibition of baker's yeast alpha-glucosidase using p-nitrophenyl-alpha-D-glucopyranoside substrate assessed as inhibition constant for enzyme-substrate-compound binding by measuring reduction in p-nitrophenolate formation; outline: as §2

In the case of `Oc1ccc(/C=N/NC(=[Se])Nc2cccc3ccccc23)cc1`, the RatioGI50 (WiDr [1]) was 11, the GI50 (HeLa [2]) was 2200 nM and the “inhibition (INH)” value [3] was 53.1%. The RatioGI50 (HeLa [4]) was 6.5, the GI50 (A549) was 1300 nM and the GI50 (SW1573) was 2300 nM. It also gave a GI50 [5] of 2100 nM, a GI50 (T47D [6]) of 2500 nM and an inhibition [7] of 100%. For the same molecule, the inhibition (Saccharomyces bayanus) was “Active”, the GI50 (WiDr [8]) was 2300 nM and the RatioGI50 (T47D [9]) was 6. The RatioGI50 (WiDr [10]) was 21, the “inhibition (INH)” value [11] was 23.3% and the pEC50 [12] was 4.66. For the same molecule, the RatioGI50 (T47D [13]) was 19 and the pKi [14] was 4.23.
